Bioassay records deposited in PubChem BioAssay by SRMLSC.
H69AR growth 86K: blocks growth of human H69AR lung tumor cells; H69AR lung tumor viability, ATP luminescence, 72 h; active compounds read low; viability, % at 10 µM; actives 6% (n = 85,000);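 active = viability at or below 40%; inactive = viability above 40%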;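 also: multidrug resistant small cell line overexpressing MRP-1 efflux transporter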
HCT116 bCat-KO: beta-catenin-lacking colon tumor cell growth suppression | actives 1.5% (n = 140,000) | HCT116 beta-catenin knockout viability, CellTiter-Glo, 60 h; active compounds read low | viability, % at 10 µM;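 active = viability at or under a set limit, the compound median less 4 SD, cut at about 6% in these data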
Lung fibro prol: blocks proliferation of human lung fibroblasts | LL 47 human lung fibroblast viability, ATP luminescence; active compounds read low | viability, % at 10 µM | actives 1.1% (n = 85,000);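 active = viability at or below 50% in the single dose screen; inactive = viability above 50%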;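 also: compound exposure lasted 72 h before the ATP readout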
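Assay system: human lung fibroblast line LL 47, low passage. Input: 1,150 fibroblasts seeded per well. Times: overnight cell rest, 72 h compound treatment at 37 °C. Evaluation: % viability of median cell-only signal. Technique: luminescent ATP detection, CellTiter-Glo. Control set: cell-only wells, no compound.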
HUVEC inhibit: human endothelial cell proliferation inhibition; HUVEC proliferation, CellTiter-Glo luminescence, 72 h; active compounds read low; viability, % at 10 µM (by protocol); actives 1.1% (n = 86,000);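 active = viability at or below 30%; inactive = viability above 30%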
HCT116 PTEN-null: growth suppressors of cells with PTEN tumor suppressor deletion; AID 827; viability, % at 10 µM; HCT116 PTEN-null viability, CellTiter-Glo, 60 h; active compounds read low; actives 1.2% (n = 140,000);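 active = viability at or below a set limit, 4 SD under the median of all tested compounds, cut at about 3.7% in these data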;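 also: PTEN knockout HCT116 line with beta catenin targeted HCT116 as companion control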
Hits are given with their value; n = inactive; x = no result given. Shown is part of a subset that was picked to be rich in hits.

SMILES	H69AR growth 86K	HCT116 bCat-KO	Lung fibro prol	HUVEC inhibit	HCT116 PTEN-null
COCc1ccc(O)c2ncccc12	1.1	2.2	3.0	6.0	2.1
O=C(CSc1nccc2ccccc12)N1CCN(Cc2ccc3c(c2)OCO3)CC1	n	x	n	n	x
CC(C)(C)C1CCc2c(sc(NC(=O)c3cccs3)c2C(N)=O)C1 (centres undefined)	34.2	n	23.5	n	n
O=C(Cc1ccccc1)NC(NNc1ccccc1)(C(F)(F)F)C(F)(F)F	n	n	n	n	n
CCOC(=O)Cc1nnc2c(Nc3ccc(Cl)cc3)nc3nonc3n12	14	n	n	n	n
CCCCCOP(=O)(OCCCCC)C1(NS(=O)(=O)c2ccccc2)C=CC(=O)c2ccccc21 (centres undefined)	19	n	n	n	n
Oc1ccccc1-c1cc(-c2ccc3c(c2)OCCO3)n[nH]1	17	n	n	n	n
CC(OC(=O)c1ccc2ncsc2c1)C(=O)Nc1ncc(Cl)cc1Cl (centres undefined)	x	n	x	x	n
O=C(CCNc1cc(Cl)cc(Cl)c1)c1ccco1	n	n	n	n	n
CC(C)(C)N1CC(c2nc3ccccc3n2Cc2ccccc2)CC1=O (centres undefined)	38	n	n	n	n
Cc1cc(Br)c(NC(=O)COC(=O)C2CC2C)c(Br)c1 (centres undefined)	x	n	x	x	n
O=C(Nc1nnc(-c2cccs2)o1)c1cccc(C(F)(F)F)c1	23.4	n	n	n	n
CCN(CC)c1ccc(/C=C(/C#N)C(=O)NCc2ccccc2)o1	x	n	x	x	n
C=CCn1c(O)c(N=NC(=S)Nc2ccc(OC)cc2)c2ccccc21	35	n	n	n	n
CCOC(=O)c1c(C)n(C)c2ccc(OC)c(NS(=O)(=O)c3ccc(Cl)s3)c12	n	n	n	n	n
O=C1C(=C2CCCCC2)SC(=S)N1Cc1ccco1	11	n	n	n	n
Cc1cc2c(cc1C)CSC(c1ccc3ccccc3c1O)SC2	38.2	n	n	n	n
Cc1cccc(OCC(=O)Nc2cc(C)c(C)cc2O)c1	n	n	n	n	n
COc1ccc(CCn2c(-c3ccco3)nc3nc4ccccc4nc32)cc1	n	n	n	n	n
COC(=O)CCC(=O)Nc1sc(C)c(C)c1C(N)=O	18.9	n	n	n	n
O=C(NCCO)c1ccccc1O	n	n	n	n	n
Nc1c(C(=O)NCc2ccc(F)cc2)c2nc3ccccc3nc2n1CCCN1CCOCC1	1.2	1.3	n	5.1	1.0
FC(F)(F)c1nc(-c2cccs2)ncc1-c1nnnn1-c1ccc(Cl)cc1	x	n	x	x	n
CCOc1ccc(-c2[nH]ncc2Oc2ccccc2OCC)c(O)c1	12	n	n	n	n
CC(C)=CCCC(C)CN1CCC(O)CC1 (centres undefined)	n	n	n	n	n
SMILES	H69AR growth 86K	HCT116 bCat-KO	Lung fibro prol	HUVEC inhibit	HCT116 PTEN-null
Cc1cc(C(F)F)n2nc(C(=O)Nc3cccc(C(F)(F)F)c3)nc2n1	n	n	n	n	n
COC1=C(c2ccccc2)C(=O)c2ccccc2C1=O	x	1.9	x	x	2.0
CCCCOc1ccc(-c2nc(SCC(N)=O)n[nH]2)cc1	n	n	n	n	n
CCC1CCCCN1S(=O)(=O)c1ccc(C(=O)Nc2nnc(-c3cccs3)o2)cc1 (centres undefined)	20.5	n	n	n	n
O=C(COc1ccc(Cl)cc1Cl)NCc1ccncc1	26.9	n	x	n	n
Cc1sc2nc(SCC(=O)C(C)(C)C)n(Cc3ccco3)c(=O)c2c1C	n	n	49	n	n
CCOc1ccc(-c2nnn(CC(=O)Nc3cc(OC)ccc3OC)n2)cc1OCC	n	n	n	n	n
CC(C)(C)OC(=O)N1CC=C2C(C#N)=C(N)C(C#N)(C#N)C(c3cccs3)C2C1 (centres undefined)	23	n	n	n	n
Cc1cc(=O)oc(C)c1C(=O)NCC(C)NC(=O)c1c(C)cc(=O)oc1C (centres undefined)	n	n	n	n	n
O=C1c2ccccc2NC(c2ccc(O)cc2)N1/N=C/c1ccc(O)cc1 (centres undefined)	x	n	x	x	n
O=C(O)CCc1nc2cccnc2n1Cc1ccccc1	n	n	n	n	n
Cn1cc([N+](=O)[O-])c(C(=O)Nc2ccn(Cc3c(F)c(F)cc(F)c3F)n2)n1	x	3.0	x	x	3.1
CC(=O)Oc1cc2oc(=O)cc(C)c2cc1OC(C)=O	36	n	n	n	n
Cc1sc2nc(CN3CCCC3)nc(N3CCN(S(=O)(=O)c4cccs4)CC3)c2c1C	n	n	n	6.4	n
O=C(Cn1ccc2ccccc2c1=O)NCCC(=O)N1CCN(C(=O)c2ccco2)CC1	n	x	n	n	x
C=CCn1c(=O)/c(=C/c2ccc(F)cc2)s/c1=C(\C#N)c1nnc2n1CCCCC2	39	n	n	n	n
O=C(Nc1ccccc1NC(=O)c1ccco1)c1ccco1	n	n	n	n	n
N#C/C(=C(/O)COC(=O)CSc1ccc2ccccc2c1)c1nc2ccccc2[nH]1	x	n	x	x	n
CC(C)C(=O)Nc1ccccc1C(=O)N/N=C/c1ccc([N+](=O)[O-])cc1	x	n	x	x	n
CCOC(O)[C@H]1N[C@@H](c2ccc(Cl)cc2)[C@@H]([N+](=O)[O-])[C@@H]1c1ccccc1 (some centres undefined)	x	n	x	x	n
CC(C)(C)c1ccccc1OCC(=O)NCCC(=O)O	n	n	n	n	n
O=S(=O)(NCC1CCCO1)c1ccc(Br)s1 (centres undefined)	n	n	n	n	n
CCN1c2ccccc2NC2C1C(C(C)=O)C(=O)N2c1ccc(Cl)cc1 (centres undefined)	18.2	n	n	n	n
COc1ccccc1NS(=O)(=O)c1cc(NC(=O)Nc2ccc(Cl)cc2Cl)ccc1N1CCCCC1	x	n	x	x	n
Cc1cc2c(N)cccc2nn1	n	n	n	n	n
SMILES	H69AR growth 86K	HCT116 bCat-KO	Lung fibro prol	HUVEC inhibit	HCT116 PTEN-null
CCN(C(=O)CN1CCCCC1)C1(C)C(=O)c2ccccc2C1=O	x	n	x	x	n
O=c1[nH]c(=O)n(Cc2ccco2)c2c1C(C(F)(F)F)(C(F)(F)F)N=C(C1CCCCC1)N2	n	n	n	n	n
CCOc1ccc(N=CC2=C(O)CC(C)(C)CC2=O)cc1	40	n	n	n	n
Cc1ccc(-c2[nH]nc(N)c2N=Nc2ccccc2C)cc1	x	3.1	x	x	n
CCc1c(C)nc2cc(-c3ccc(OC)c(OC)c3)nn2c1N1CCCC1	38	n	n	n	n
CC1=C(CC(=O)c2ccccc2)C(=O)c2ccccc2C1=O	x	2.2	x	x	2.0
CN(c1ccccc1)c1nc(-n2ccnc2)nc(-n2ccnc2)n1	32	n	n	n	n
Cc1ccc(C2CC(C(F)(F)F)n3ncc(C(N)=O)c3N2)cc1 (centres undefined)	n	n	n	n	n
COc1ccc(OC(C)C(=O)N2CCc3ccccc3C2)cc1 (centres undefined)	25.4	n	n	n	n
CN1CCN(C(=O)c2cn(C)c3ccc(S(=O)(=O)N(C)C4CCCCC4)cc3c2=O)CC1	n	n	n	n	n
CCCN1C/C(=C/c2ccc3c(c2)OCO3)C(=O)/C(=C/c2ccc3c(c2)OCO3)C1	x	2.0	x	x	2.2
S=c1[nH]nc(COc2ccc3c(c2)OCO3)n1-c1ccccc1	37	n	n	n	n
CCOC(=O)/C(N=Nc1sc(C(=O)OC)c(C)c1C(=O)OCC)=C(\O)CCl	x	n	x	x	n
C=CCn1c(=NC(=O)c2ccc(S(=O)(=O)N3CCc4ccccc4C3)cc2)sc2cc(S(N)(=O)=O)ccc21	x	1.4	x	x	1.7
